This is an account of results in ChEMBL document CHEMBL1166013, “Pharmacophore and structure-activity relationships of integrase inhibition within a dual inhibitor scaffold of HIV reverse transcriptase and integrase” (Bioorg Med Chem, 2010).

Active and inactive are the calls of the source. The rule behind the calls is not given here.

In series [1] the target is Human immunodeficiency virus type 1 integrase (Human immunodeficiency virus 1, UniProt Q7ZJM1). As to the kind of experiment: Inhibition of HIV 3B integrase strand transfer activity. Put shortly:
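IN expressed in E. coli BL21(DE3) by IPTG induction. 600 nM IN in HEPES pH 7.5, 10 mM MnCl2, 1 mM DTT, 10% glycerol, BSA, Brij-35 preincubated 10 min at room temperature with inhibitor or DMSO; 50 nM annealed 5'-biotin/3'-cy5 duplex DNA added, 2 h 37 °C. Product captured on streptavidin plate, washed, eluted with formamide, fluorescence read.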

In series [2] the test system is Human immunodeficiency virus 1. Put plainly: Antiviral activity against HIV1 3B infected in human CEM-SS cells assessed as reduction in virus-induced cytopathic effect at 10 uM after 6 days by MTS assay. Type of series: functional. Further details: scale not given: the % may be the effect or the level left.
The target in series [3] is Human immunodeficiency virus type 1 reverse transcriptase (Human immunodeficiency virus 1) (UniProt Q72547). Put plainly: Inhibition of HIV 3B reverse transcriptase at 10 uM using [3H]TTP as a tracer by scintillation counting. In short, it runs like this:
(§1)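 Resin-bound poly(A) template in scintillation format incubated with compound and [3H]-TTP tracer; reaction started by adding RT enzyme, run 3 h at 37 °C, quenched with stop buffer; incorporated [3H]-TTP counted 1 min per sample on a beta counter.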

For series [4] the target is unchanged. Put plainly: Inhibition of HIV 3B reverse transcriptase at 100 uM using [3H]TTP as a tracer by scintillation counting. Put shortly:
as §1

Series [5] has as its target Human immunodeficiency virus type 1 reverse transcriptase (Human immunodeficiency virus 1, UniProt Q72547). As to the kind of experiment: Inhibition of HIV 3B reverse transcriptase using [3H]TTP as a tracer by scintillation counting.
Series [6] in a line: Cytotoxicity against human CEM-SS cells after 6 days by MTS assay. Type of series: cell-based. Particulars: read-out: TC50. For orientation: Tetrazolium dyes change colour on reduction, which living cells bring about.
Series [7] has as its system Human immunodeficiency virus 1. Put plainly: Antiviral activity against HIV1 3B infected in human CEM-SS cells assessed as inhibition of virus-induced cytopathic effect after 6 days by MTS assay. Type of series: functional, organism-based. Particulars: Human immunodeficiency virus 1, 3B, 144 h. Put shortly: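 CEM-SS cells mixed with pre-titered HIV-1 IIIB (virus control wells lose 70–95% viability) in presence of compound, incubated 6 days; cytoprotection read by MTS or XTT dye reduction. Plates held cell, virus, compound toxicity and colorimetric controls; AZT positive control. EC50 = concentration inhibiting virus replication by 50%.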
(Damage to the host cells serves as the signal in cytopathic effect assays.)

The nature of series [8]: Therapeutic index, ratio of TC50 for human CEM-SS cells to EC50 for HIV1 3B. Type of series: cell-based. The settings on record: read-out: TI. Put shortly: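 TI calculated as TC50/EC50 from the 6-day CEM-SS cytoprotection assay (HIV-1 IIIB; MTS or XTT dye reduction) and matching compound-only toxicity wells.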

Human immunodeficiency virus type 1 integrase, sequence (Q7ZJM1 whole entry): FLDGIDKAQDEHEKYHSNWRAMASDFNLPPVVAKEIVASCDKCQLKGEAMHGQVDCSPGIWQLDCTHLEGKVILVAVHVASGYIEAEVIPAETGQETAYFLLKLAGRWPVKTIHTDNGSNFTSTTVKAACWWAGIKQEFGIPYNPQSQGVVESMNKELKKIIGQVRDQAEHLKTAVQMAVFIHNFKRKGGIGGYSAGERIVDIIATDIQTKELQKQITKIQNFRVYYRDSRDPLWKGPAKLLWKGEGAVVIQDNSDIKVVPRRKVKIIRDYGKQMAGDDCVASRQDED

Consider `CC(C)c1c(Cc2ccccc2)[nH]c(=O)n(CCCCCCc2ccc(C(=O)/C=C(\O)C(=O)O)cc2)c1=O`, for which the IC50 in series [1] is above 100 µM. Besides, the Activity in series [2] came to 9%. The inhibition in series [3] and in series [4] was 0% each time.
As to `CC(C)c1c(Cc2ccccc2)[nH]c(=O)n(CCc2ccc(C(=O)/C=C(\O)C(=O)O)cc2)c1=O`, the half-maximal inhibitory concentration (IC50) in series [1] was determined as 8 µM. Moreover, the Activity in series [2] is reported as 28%. Moreover, the inhibition in series [3] and in series [4] was 0% each time.
In turn, `CC(C)c1c(Cc2ccccc2)n(COCCc2ccc(C(=O)/C=C(\O)C(=O)O)cc2)c(=O)[nH]c1=O` returned a concentration for half-maximal inhibition (IC50) in series [1] of 7.4 µM. For the same compound, the Activity in series [2] amounted to 100%. Moreover, the inhibition in series [3] and in series [4] was 100% in each case.
In the case of `CCc1c(Cc2cc(C)cc(C)c2)n(COCc2ccc(Cc3cccc(C(=O)/C=C(\O)C(=O)O)c3)cc2)c(=O)[nH]c1=O`, the 50% inhibitory concentration (IC50) in series [5] is 0.028 µM; in series [1] it was 14 µM. Further, in series [6], the CC50 at 144 h is above 100 µM. In addition, the concentration for a half-maximal effect (EC50) in series [7] amounted to 0.014 µM. Also, in series [8], the selectivity ratio was above 710.
`CCc1c(Cc2ccccc2)nc(SCc2ccc(Cc3cccc(C(=O)/C=C(\O)C(=O)O)c3)cc2)[nH]c1=O` returned an IC50 in series [1] above 100 µM. In addition, the outcome in series [2] was inactive. Besides, the inhibition in series [3] and in series [4] was 0% throughout.
Turning to `Cc1cc(C)cc(Cc2c(C(C)C)c(=O)[nH]c(=O)n2COCc2ccc(Cc3cccc(C(=O)/C=C(\O)C(=O)O)c3)cc2)c1`, the 50% inhibitory concentration (IC50) in series [5] was found to be 0.1 µM; in series [1], 22 µM. Besides, in series [6], the CC50 at 144 h is 96 µM. For the same compound, the EC50 in series [7] was 0.17 µM. The selectivity ratio in series [8] turned out to be 560.
In series [1], `CC(C)c1c(Cc2ccccc2)n(COCCCc2ccc(C(=O)/C=C(\O)C(=O)O)cc2)c(=O)[nH]c1=O` returned a half-inhibitory concentration (IC50) of 8.2 µM. Further, the Activity in series [2] is listed as 91%. For the same compound, the inhibition in series [3] and in series [4] was 100% each time.
On to `CC(C)c1c(Cc2ccccc2)[nH]c(=O)n(CCCCc2ccc(C(=O)/C=C(\O)C(=O)O)cc2)c1=O`, for which the IC50 in series [1] was found to be 37 µM. For the same compound, the Activity in series [2] stood at 0%. Also, the inhibition in series [3] and in series [4] was 0% throughout.
As for `CCc1c(Cc2ccccc2)nc(SCc2ccc(C(=O)/C=C(\O)C(=O)O)cc2)[nH]c1=O`, the IC50 in series [1] was above 100 µM. Besides, the result in series [2] was inactive. In addition, the inhibition in series [3] and in series [4] was 0% in each case.
On to `CCc1c(Cc2ccccc2)n(COCc2ccc(Cc3cccc(C(=O)/C=C(\O)C(=O)O)c3)cc2)c(=O)[nH]c1=O`, for which the figures for the half-inhibitory concentration (IC50) in series [5] and in series [1] were 0.71 µM and 16 µM, respectively. The CC50 at 144 h in series [6] was determined as 32 µM. For the same compound, the 50% effective concentration (EC50) in series [7] stood at 0.56 µM. For the same compound, the selectivity ratio in series [8] stood at 56.
`CC(C)c1c(Cc2ccccc2)[nH]c(=O)n(CCCc2ccc(C(=O)/C=C(\O)C(=O)O)cc2)c1=O` gave an IC50 in series [1] of 12 µM. Further, the Activity in series [2] was 0.6%. Besides, the inhibition in series [3] and in series [4] was 0% each time.
`CC(C)c1c(Cc2ccccc2)n(COCc2ccc(Cc3cccc(C(=O)/C=C(\O)C(=O)O)c3)cc2)c(=O)[nH]c1=O`: the IC50 in series [5] is 0.16 µM; in series [1], 11 µM. Moreover, in series [6], the CC50 at 144 h is above 100 µM. In addition, in series [7], the concentration for a half-maximal effect (EC50) is 0.46 µM. Further, the selectivity ratio in series [8] was above 220.

The IC50 is the point on the concentration scale where inhibition reaches its midpoint. As usually defined, the inhibition is how much of the control response was suppressed. What is called EC50 is the concentration that produces a half-maximal response.
